High-throughput results deposited in PubChem BioAssay by Johns Hopkins Ion Channel Center.
Shown are actives, neighbours in structure and some others; about 3.5% of the full set was active somewhere.
MrgX1 agonist = human MrgX1 receptor agonism, primary screen; Q96LB2; MrgX1-HEK293 cells, Fluo-4 calcium fluorescence, agonist mode; active compounds read high; B-score at 10 µM; 310,000 tested, 0.44% active; AID 588627;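 active means calcium response B-score plate-corrected fluorescence ratio at least 3 library SD, with starting fluorescence B-score inside 5 SD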
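Test system: HEK293 cells stably expressing human MrgX1 receptor; Input: fifteen thousand cells per well; Dosing: compound delivered in addition one of three; Schedule: overnight seeding, then 1 h dark dye loading; Technique: Fluo-4 NW calcium fluorescence; Measure: B-scored fluorescence response ratio; Controls: positive and negative controls per plate.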
RGS4 block = inhibitors of human RGS4; P49798; HEK293 M3R/RGS4 inducible, Fluo-4 calcium flux; active compounds read high; triggered by carbachol at its EC20; B-score at 10 µM; 310,000 tested, 0.45% active;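 active means B-score, a plate-corrected calcium signal, over three deviations above library mean, with baseline fluorescence within five deviations of library mean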;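 further: RGS4 expression induced by doxycycline in cells with stable M3 receptor; B-score is computed from the integrated fluorescence ratio over baseline after carbachol; higher B-score means a larger calcium signal and so more RGS4 inhibition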
Target sequence (P49798 whole entry, looked up): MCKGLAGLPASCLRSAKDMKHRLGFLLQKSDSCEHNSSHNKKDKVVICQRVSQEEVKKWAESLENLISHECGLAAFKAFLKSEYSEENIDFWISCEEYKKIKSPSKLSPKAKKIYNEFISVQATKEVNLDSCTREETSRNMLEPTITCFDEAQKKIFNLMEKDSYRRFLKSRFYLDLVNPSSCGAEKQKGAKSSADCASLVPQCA
RGS4 pot = potentiators or activators of RGS4; HEK293 M3R/inducible RGS4, carbachol calcium flux Fluo4; active compounds read low; 310,000 tested, 0.92% active; AID 463111; B-score at 10 µM;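 active means B-score of the integrated calcium signal more than 4 SD below the library mean, with starting fluorescence not abnormally high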;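 further: negative B-score means reduced calcium response which marks RGS4 activation or potentiation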
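Material: M3R-expressing HEK293 line, RGS4 induced by doxycycline | Schedule: Overnight RGS4 induction, 30 min dye load 37 °C, 20 min compound RT | Measured by: Fluo4 fluorescence kinetic imaging of calcium | Read-out: Integrated calcium ratio converted to B score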
MrgX1 antagonist = blocks BAM8-22 activation of human MrgX1 receptor; Q96LB2; MRGX1-HEK293 calcium flux, Fluo-4, BAM8-22 antagonism; active compounds read low; B-score at 10 µM; 310,000 tested, 1.3% active; AID 588676;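 active means calcium-response B-score plate-corrected more than 3 library SD below zero, starting fluorescence within 5 deviations, no agonist response on first addition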;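 further: peak minus trough fluorescence over baseline after final BAM8-22 challenge near maximal dose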
MrgX1 allo act = allosterically activates human MrgX1 receptor signaling; MrgX1-HEK293, Fluo-4 calcium flux, FDSS; active compounds read high; B-score at 10 µM; AID 588675; 310,000 tested, 0.63% active;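 active means plate-corrected calcium response at least 3 library SD above typical, normal starting fluorescence, not activating the receptor alone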;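 further: compound read alongside a low EC10 to EC30 dose of BAM8-22 agonist; peak minus trough fluorescence over baseline measured at the second addition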
Of the large screens only hits and unclear results are named; the others gave an inactive call.

COc1ccc2nc(CCN(C)C(=O)C3CCC(=O)N(Cc4cccc(F)c4)C3)[nH]c2c1 (stereo not given)	none
COc1ccc(-c2nn(-c3ccccc3)cc2/C=C/C(=O)O)cc1[N+](=O)[O-]	MrgX1 allo act 9.2
C#CCN1C(=O)S/C(=C/c2cc(C)n(CC)c2C)C1=O	none
Cc1oc(C(C)(C)C)c(CN2CCOCC2)c1C(=O)O	none
Cc1nc(N2CCN(c3ccccn3)CC2)c2c(C)c(C(=O)Nc3ccc(F)cc3Cl)sc2n1	RGS4 pot -7.41
CCCCN=c1scc(-c2ccc3c(c2)NC(=O)CO3)n1N=C1CCCC1	MrgX1 agonist 32
Clc1ccccc1Sc1ccc(-c2ccccn2)s1	none
CN(C(=O)Nc1ccc(C(C)(C)C)cc1)C1CCCCC1	none
COc1ccc(CNC(=O)CN(Cc2ccccc2)S(=O)(=O)c2ccc(Cl)cc2)cc1	MrgX1 antagonist -4.9
CC1=NN(C(N)=S)C(=O)C1N=Nc1ccc(C)c(Br)c1 (stereo not given)	none
COCCN(Cc1nc(C2(c3ccc(C)cc3)CCCC2)no1)C(C)C	none
Cc1cc(N2CCCC2)nc(N2C3CCC2CC(O)(c2ccc(F)cc2)C3)n1 (stereo not given)	MrgX1 allo act 8
CN(Cc1ccccc1)C(=O)c1cc2ccccc2o1	none
CCOC(=O)CCS(=O)(=O)c1ccc(-c2ccc(S(=O)(=O)CCC(=O)OCC)cc2)cc1	MrgX1 antagonist -7.1
COc1ccc(/C=c2\s/c(=C/C(=O)c3ccc(C)cc3)[nH]c2=O)cc1OC	MrgX1 agonist 28.6
O=C1C(Cl)=C(N2CCCCCC2)C(=O)N1c1ccccc1	RGS4 pot -7.41
O=C(/C=C/c1cccc(F)c1)Nc1nccs1	MrgX1 antagonist -6.3
O=S(=O)(Cc1ccccc1)N=Nc1c(O)[nH]c2ccc(Br)cc12	MrgX1 allo act 10
COc1cc(-c2[nH]ncc2CN2CCN(c3cccc(C)n3)CC2)cc(OC)c1OC	none
O=C(Nc1ccc(-c2nc3ccccc3o2)cc1)c1ccc(N2CCOCC2)c([N+](=O)[O-])c1	MrgX1 antagonist -6.5
O=C1NN(c2ccccc2)C(=O)/C1=C/c1ccc(-c2ccc(C(=O)O)cc2)o1	none
CN(C)CCOC(c1ccccc1)c1ccccc1 (tested in a mixture with another compound)	none
OC1(c2cccs2)CN(c2ccc(Cl)cc2)C2=[N+]1CCCC2 (stereo not given)	RGS4 pot -9.1
O=[N+]([O-])c1cccc(-c2cn3nc(-c4ccccc4)c(-c4ccccc4)nc3n2)c1	none
Cc1cccc(C)c1C(OCCN(C)C)C1CCCCC1 (stereo not given)	RGS4 pot -7.4
CCOC(=O)c1nn(-c2ccccc2)c2nc(-c3ccc(OC)cc3)c(C#N)c(=O)n12	MrgX1 antagonist -4.9
CCOC(=O)c1c(-c2cccc([N+](=O)[O-])c2)csc1NC(=O)C1CC1	RGS4 pot -7.7
COc1ccc(-c2nc(CS(=O)CC(=O)NCc3ccc4c(c3)OCO4)c(C)o2)cc1OC (stereo not given)	none
N#C/C(=C/c1ccc(N2CCCCCC2)o1)c1ccc(Cl)cc1	MrgX1 allo act 6.47
Cc1nc(N2CCN(c3ccccn3)CC2)c2c(C)c(C(=O)N3CCN(c4cccc(Cl)c4)CC3)sc2n1	RGS4 pot -7.08
Cc1cc(/C=N/n2cnnc2)c(C)n1-c1ccc(Cl)cc1	none
CCc1ccc(N2CC(C(=O)Nc3nc4ccc(S(C)(=O)=O)cc4s3)CC2=O)cc1 (stereo not given)	none
COc1ccc(NC(=O)CSCC(=O)N(C)CC(=O)Nc2cccc3ccccc23)cc1	none
COc1ccnc(Oc2ccccc2)c1C(=O)N/C=N/OCc1ccccc1F	MrgX1 antagonist -5.6
O=C(CN(Cc1ccccc1)S(=O)(=O)c1ccc2c(c1)OCCO2)N/N=C/c1ccc(F)cc1	none
Cc1cccc(C(=O)NC(=S)NNC(=O)c2ccc(Cl)cc2)c1	MrgX1 allo act 18
CCN(Cc1ccccc1)C(=O)c1cccc(S(=O)(=O)N2CCN(Cc3ccccc3)CC2)c1	none
CN(C)CCOC(c1ccccc1)c1ccccc1	none
COc1ccc(CNC(=O)CSc2nnc(NC(=O)c3ccccc3F)s2)cc1	none
O=C(N/N=C/c1ccc(N2CCOCC2)cc1)c1ccccc1OCCOc1ccccc1	RGS4 pot -7.1
CN1CCCc2cc3c(C(F)(F)F)cc(=O)oc3nc21	RGS4 pot -8
CN1CCC(N(C)CC(=O)Nc2ccc3c(c2)OC(F)(F)O3)CC1	RGS4 pot -7.43
